Data: ChEMBL document CHEMBL1773054, “Ethionamide boosters: synthesis, biological activity, and structure-activity relationships of a series of 1,2,4-oxadiazole EthR inhibitors” (J Med Chem, 2011)
≈ marks a conversion by molar mass, not a printed value.

Columns and labels:
[1] = Inhibition of EthR in Mycobacterium tuberculosis H37Rv expressing GFP infected in mouse RAW264.7 cells assessed as concentration required to ethionamide-induced 50% inhibition of bacterial growth after 5 days by microscopic analysis; type: cell-based; conditions: RAW264.7, 120 h
Summary of the method: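 Raw264.7 macrophages infected with M. tuberculosis H37Rv-GFP (MOI 1:1, 2 h, 37 °C, shaking); extracellular bacilli killed with amikacin 20 μM for 1 h. Cells added to wells holding ethionamide fixed at 0.1 μg/mL plus ten 2-fold dilutions of compound. Incubated 5 days at 37 °C, 5% CO2. Macrophages stained with SYTO 60, then imaged by automated confocal microscopy. Read-out is % infected cells. EC50 is the mean of two experiments.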

[2] = tested on: RAW264.7; experiment: Cytotoxicity against mouse RAW264.7 cells at > 30 uM; type: cell-based
[3] = Solubility of the compound at pH 7.4 after 24 hrs; type: physicochemical; conditions: buffer
Summary of the method: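 A 10 mM DMSO solution was diluted into PBS pH 7.4 or methanol and shaken gently 24 h at room temperature. It was then centrifuged and passed through a 0.45 μm filter. Filtrate was diluted in methanol and read by LC-MS-MS. Solubility was taken from the PBS/methanol mass-signal area ratio.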

[4] = Half life in CD1 mouse liver microsomes by LC-MS-MS analysis; type: ADME, Microsome
Summary of the method: (§1)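 Male CD-1 mouse liver microsomes (0.6 mg protein/mL), compound 1 μM with 1% methanol vehicle, 5 mM MgCl2, 1 mM NADP, 5 mM glucose-6-phosphate, 0.4 U/mL G6PDH, 50 mM potassium phosphate pH 7.4, 37 °C, duplicates.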

[5] = tested on: RAW264.7; experiment: Inhibition of EthR in Mycobacterium tuberculosis H37Rv expressing GFP infected in mouse RAW264.7 cells assessed as potentiation of ethionamide-induced inhibition of intracellular bacterial growth after 5 days by microscopic analysis; type: cell-based
[6] = tested on: Liver; experiment: (§2) Intrinsic clearance in CD1 mouse liver microsomes by LC-MS-MS analysis; type: ADME, Microsome; conditions: mouse, microsomes; summary of the method: as §1
[7] = target: HTH-type transcriptional regulator EthR (Mycobacterium tuberculosis, UniProt P9WMC1); experiment: Inhibition of Mycobacterium tuberculosis EthR interaction to ethA promoter after 5 mins by surface plasmon resonance assay
[8] = as §2; type: ADME, Microsome; conditions: CD1, mouse, liver microsomes; summary of the method: as §1

HTH-type transcriptional regulator EthR, sequence (P9WMC1 whole entry): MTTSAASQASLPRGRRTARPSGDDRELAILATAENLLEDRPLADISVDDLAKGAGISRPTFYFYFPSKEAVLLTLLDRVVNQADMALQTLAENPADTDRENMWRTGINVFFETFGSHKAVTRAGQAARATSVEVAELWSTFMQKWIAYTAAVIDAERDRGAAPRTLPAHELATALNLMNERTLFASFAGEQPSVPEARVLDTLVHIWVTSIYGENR

| SMILES | EC50 [1] [µM] | fold change (FC) [5] | also measured |
| --- | --- | --- | --- |
| O=C(CC1CCCC1)N1CCC(c2nc(-c3cccs3)no2)CC1 | 0.4 |  | Activity [2]: Toxic |
| O=C(CCC(F)(F)F)N1CC[C@@H](c2nc(-c3cccs3)no2)C1 | 0.4 |  | Activity [2]: Non-toxic; solubility at 24 h [3]: 80 µg/mL (≈ 232 µM); half-life [4]: 298 min |
| O=S(=O)(CCC(F)(F)F)N1CCC(c2nc(-c3cccs3)no2)CC1 | > 5 |  |  |
| O=C(CCc1cccs1)N1CCC(c2nc(-c3cccs3)no2)CC1 | > 5 | 10 |  |
| O=C(CCC1CCCCC1)N1CCC(c2nc(-c3cccs3)no2)CC1 | 1.8 |  |  |
| O=C(Cc1ncc[nH]1)N1CCC(c2nc(-c3cccs3)no2)CC1 | > 5 | 10 |  |
| COCC(=O)N1CCC(c2nc(-c3cccs3)no2)CC1 | > 5 |  |  |
| O=C(CCC(F)(F)F)N1CCC(c2nc(-c3cccs3)no2)CC1 | 0.1 |  | Activity [2]: Non-toxic; half-life [4]: 5 min; CL [6]: 213 µL/min/mg |
| CC(C)(C)CCC(=O)N1CCC(c2nc(-c3cccs3)no2)CC1 | > 5 |  |  |
| O=C(CCC(F)(F)F)NCCCc1nc(-c2cccs2)no1 | > 5 |  |  |
| CC(C)CC(O)C(=O)N1CCC(c2nc(-c3cccs3)no2)CC1 (stereo unspecified) | > 5 |  |  |
| O=C(CC(O)C(F)(F)F)N1CCC(c2nc(-c3cccs3)no2)CC1 (stereo unspecified) | > 5 |  |  |
| CC(C)NCC(O)COc1cccc2ccccc12 (stereo unspecified) [PROPRANOLOL] |  |  | half-life [4]: 13 min |
| O=C(NCC(F)(F)F)N1CCC(c2nc(-c3cccs3)no2)CC1 | > 5 |  |  |
| O=C(c1ccccc1)N1CCC(c2nc(-c3cccs3)no2)CC1 | > 5 | 10 |  |
| COc1cccc(CC(=O)N2CCC(c3nc(-c4cccs4)no3)CC2)c1 | > 5 | 10 |  |
| O=C(Cc1ccc(Cl)cc1)N1CCC(c2nc(-c3cccs3)no2)CC1 | 2.2 | 10 |  |
| O=C(CCC(F)(F)F)N1CCC[C@H](c2nc(-c3cccs3)no2)C1 | > 5 |  |  |
| O=C(Cc1ccncc1)N1CCC(c2nc(-c3cccs3)no2)CC1 | > 5 | 10 |  |
| O=C(Cc1cccc(C(F)(F)F)c1)N1CCC(c2nc(-c3cccs3)no2)CC1 | > 5 | 10 |  |

| SMILES | EC50 [1] [µM] | fold change (FC) [5] | also measured |
| --- | --- | --- | --- |
| CCCC(=O)N1CCC(c2nc(-c3cccs3)no2)CC1 | 2.1 |  |  |
| COCCC(=O)N1CCC(c2nc(-c3cccs3)no2)CC1 | > 5 |  |  |
| CC(C)CC(=O)N1CCC(c2nc(-c3cccs3)no2)CC1 | 2.5 |  |  |
| O=C(O)CCC(=O)N1CCC(c2nc(-c3cccs3)no2)CC1 | > 5 |  |  |
| O=C(CC(F)(F)F)N1CCC(c2nc(-c3cccs3)no2)CC1 | 1.3 |  |  |
| O=C(Cc1ccc(F)cc1)N1CCC(c2nc(-c3cccs3)no2)CC1 | 0.8 | 10 |  |
| O=C(Cc1ccccc1Cl)N1CCC(c2nc(-c3cccs3)no2)CC1 | > 5 | 10 |  |
| O=C(Cc1cccnc1)N1CCC(c2nc(-c3cccs3)no2)CC1 | > 5 | 10 |  |
| O=C(Cc1cccc(Cl)c1)N1CCC(c2nc(-c3cccs3)no2)CC1 | > 5 | 10 |  |
| CC(C)C[C@H](N)C(=O)N1CCC(c2nc(-c3cccs3)no2)CC1 | > 5 |  |  |
| O=C(CC1CC1)N1CCC(c2nc(-c3cccs3)no2)CC1 | 0.2 |  | IC50 [7]: 1.1 µM; Activity [2]: Non-toxic; solubility at 24 h [3]: 64 µg/mL (≈ 202 µM) |
| O=C(Cc1ccccc1)N1CCC(c2nc(-c3cccs3)no2)CC1 | 2.1 | 10 | IC50 [7]: 5.6 µM |
| CC1CCC(CC(=O)N2CCC(c3nc(-c4cccs4)no3)CC2)CC1 (stereo unspecified) | > 5 |  |  |
| O=C(Cc1cccs1)N1CCC(c2nc(-c3cccs3)no2)CC1 | 0.1 |  | IC50 [7]: 0.5 µM; solubility at 24 h [3]: 22 µg/mL (≈ 61.2 µM); half-life [4]: 3 min; microsomal CLint [8]: 412 µL/min/mg |
| CCCCC(=O)N1CCC(c2nc(-c3cccs3)no2)CC1 | 1.1 |  |  |
| N#CCC(=O)N1CCC(c2nc(-c3cccs3)no2)CC1 | 1.5 |  | solubility at 24 h [3]: 194 µg/mL (≈ 642 µM); half-life [4]: 91 min; microsomal CLint [8]: 11 µL/min/mg |
| CC(C)CCC(=O)N1CCC(c2nc(-c3cccs3)no2)CC1 | 0.1 |  | Activity [2]: Toxic |
| O=C(CCC(F)(F)F)N1CCC[C@@H](c2nc(-c3cccs3)no2)C1 | > 5 |  |  |
| [N-]=[N+]=NCC(=O)N1CCC(c2nc(-c3cccs3)no2)CC1 | 1.2 |  |  |
| CC(CC(=O)N1CCC(c2nc(-c3cccs3)no2)CC1)C(F)(F)F (stereo unspecified) | > 5 |  |  |

| SMILES | EC50 [1] [µM] | fold change (FC) [5] | also measured |
| --- | --- | --- | --- |
| CC(C)(C)CC(=O)N1CCC(c2nc(-c3cccs3)no2)CC1 | > 5 |  |  |
| O=C(CCC(F)(F)F)N1CC[C@H](c2nc(-c3cccs3)no2)C1 | 1.6 |  |  |
| O=C(Cc1ccc(C(F)(F)F)cc1)N1CCC(c2nc(-c3cccs3)no2)CC1 | > 5 | 10 |  |
| CC(CC(F)(F)F)C(=O)N1CCC(c2nc(-c3cccs3)no2)CC1 (stereo unspecified) | > 5 |  |  |
| O=C(Cc1ccccc1C(F)(F)F)N1CCC(c2nc(-c3cccs3)no2)CC1 | > 5 | 10 |  |
| O=C(CCC(F)(F)F)N1CC(c2nc(-c3cccs3)no2)C1 | > 5 |  |  |
| COc1ccccc1CC(=O)N1CCC(c2nc(-c3cccs3)no2)CC1 | > 5 | 10 |  |
| O=C(CCC(F)(C(F)(F)F)C(F)(F)F)N1CCC(c2nc(-c3cccs3)no2)CC1 | > 5 |  |  |
| CC(C)[C@H](N)C(=O)N1CCC(c2nc(-c3cccs3)no2)CC1 | > 5 |  |  |
| CCC(=O)N1CCC(c2nc(-c3cccs3)no2)CC1 | > 5 |  |  |
| O=C(Cc1ccccn1)N1CCC(c2nc(-c3cccs3)no2)CC1 | > 5 | 10 |  |
| O=C(Cc1cccc(F)c1)N1CCC(c2nc(-c3cccs3)no2)CC1 | > 5 | 10 |  |
| CC(=O)N1CCC(c2nc(-c3cccs3)no2)CC1 | > 5 |  |  |
| COc1ccc(CC(=O)N2CCC(c3nc(-c4cccs4)no3)CC2)cc1 | > 5 | 10 |  |
| Cc1ccccc1CC(=O)N1CCC(c2nc(-c3cccs3)no2)CC1 | > 5 | 10 |  |
| O=C(CC1CCCCC1)N1CCC(c2nc(-c3cccs3)no2)CC1 | 0.3 |  | Activity [2]: Toxic |
| Cc1ccc(CC(=O)N2CCC(c3nc(-c4cccs4)no3)CC2)cc1 | > 5 | 10 |  |
| Cc1cccc(CC(=O)N2CCC(c3nc(-c4cccs4)no3)CC2)c1 | > 5 | 10 |  |
| O=C(Cc1ccccc1F)N1CCC(c2nc(-c3cccs3)no2)CC1 | > 5 | 10 |  |
